The results in this text go back to ChEMBL document CHEMBL1152452, “Modifications incorporated in CpG motifs of oligodeoxynucleotides lead to antagonist activity of toll-like receptors 7 and 9” (2009).

Experiment [1] has as its system Mus musculus. In words: Immunostimulatory activity in C57BL/6 mouse assessed as inhibition of 5'-CTATCTGACGTTCTCTGT-3'-induced IL10 production in serum at 2 mg/kg, sc administered 24 hrs prior to 5'-CTATCTGACGTTCTCTGT-3' challenge measured after 2 hrs by Luminex multiplex assay. Type of experiment: functional, organism-based. Set-up: dose 2 mg/kg. The gist of the method:
(§1)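 C57BL/6 mice received 2 mg/kg ODN sc in one flank. After 24 h, the TLR9 agonist ODN was given at 0.5 mg/kg sc in the opposite flank. Blood was drawn 2 h later and serum cytokines/chemokines were quantified by Luminex multiplex assay. Percent inhibition was taken against the agonist alone. Representative of three experiments.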

For experiment [2], the system named is Mus musculus. In words: Immunostimulatory activity in C57BL/6 mouse assessed as inhibition of 5'-CTATCTGACGTTCTCTGT-3'-induced MCP1 production in serum at 2 mg/kg, sc administered 24 hrs prior to 5'-CTATCTGACGTTCTCTGT-3' challenge measured after 2 hrs by Luminex multiplex assay. Format: functional, organism-based. Also on record: dose 2 mg/kg. In a few lines: as §1

The target of experiment [3] is T1, Toll-like receptor 9 (Mus musculus) (UniProt Q9EQU3).
T1 sequence (whole entry): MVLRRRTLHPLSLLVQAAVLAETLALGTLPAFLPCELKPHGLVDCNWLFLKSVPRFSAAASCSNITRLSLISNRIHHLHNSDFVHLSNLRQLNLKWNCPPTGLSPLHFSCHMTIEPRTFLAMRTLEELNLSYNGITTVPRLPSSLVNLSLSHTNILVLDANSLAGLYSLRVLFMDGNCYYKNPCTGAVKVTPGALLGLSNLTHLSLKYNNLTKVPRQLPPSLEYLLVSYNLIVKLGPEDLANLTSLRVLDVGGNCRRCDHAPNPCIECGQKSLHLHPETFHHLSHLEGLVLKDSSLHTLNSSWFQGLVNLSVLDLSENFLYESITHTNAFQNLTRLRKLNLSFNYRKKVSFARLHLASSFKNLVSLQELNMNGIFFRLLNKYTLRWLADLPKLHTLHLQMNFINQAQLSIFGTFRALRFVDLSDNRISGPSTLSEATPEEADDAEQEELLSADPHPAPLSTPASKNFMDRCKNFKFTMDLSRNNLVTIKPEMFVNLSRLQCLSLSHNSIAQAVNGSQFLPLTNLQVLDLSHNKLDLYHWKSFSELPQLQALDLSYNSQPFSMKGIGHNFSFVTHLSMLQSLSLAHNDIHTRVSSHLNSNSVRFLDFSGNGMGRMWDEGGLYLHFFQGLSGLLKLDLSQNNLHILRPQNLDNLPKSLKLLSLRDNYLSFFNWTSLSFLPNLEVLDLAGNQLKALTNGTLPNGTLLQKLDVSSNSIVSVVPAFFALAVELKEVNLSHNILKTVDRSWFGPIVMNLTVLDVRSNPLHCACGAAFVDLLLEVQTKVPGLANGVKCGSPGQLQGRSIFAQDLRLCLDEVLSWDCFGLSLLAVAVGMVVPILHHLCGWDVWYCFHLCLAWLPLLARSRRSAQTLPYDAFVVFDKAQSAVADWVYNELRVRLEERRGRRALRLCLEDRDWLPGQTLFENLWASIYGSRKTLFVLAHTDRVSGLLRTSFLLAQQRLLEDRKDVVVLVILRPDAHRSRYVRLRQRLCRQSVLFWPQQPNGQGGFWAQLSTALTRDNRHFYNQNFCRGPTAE
In words: Activation of mouse TLR9 expressed in HEK293 cells assessed as NF-kappaB level at 0.3 ug/mL after 18 hrs by reporter gene assay. Format: cell-based. The gist of the method:
(§2)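 HEK293 cells stably expressing mouse TLR9 were transiently transfected with a SEAP reporter for 6 h, then stimulated with ODN at 0.1, 0.3 or 1 μg/mL for 18 h. Reporter expression is given as fold change in NF-κB activity over medium. Representative of two independent experiments.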
(In general: A reporter such as luciferase makes a cellular process visible.)

A further experiment relates to J774. In words: Inhibition of 5'-CTATCTGACGTTCTCTGT-3'-activated NF-kappaB activity in mouse J774 cells at 2.5 ug/ml after 1 hr by EMSA. Format: cell-based. The gist of the method:
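J774 murine macrophages were grown in DMEM with 10% FBS and antibiotics, plated at 5 × 10^6 cells/well, and co-incubated for 1 h with the agonist ODN (0.5 µg/mL) and test ODN (2.5 µg/mL). Nuclear extracts were prepared and NF-κB binding was analysed by EMSA on native polyacrylamide gels with autoradiography.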
Background: A gel shift assay detects complexes by their altered migration in electrophoresis.

Experiment [4] has as its system Mus musculus. Description: Immunostimulatory activity in C57BL/6 mouse assessed as inhibition of 5'-CTATCTGACGTTCTCTGT-3'-induced KC production in serum at 2 mg/kg, sc administered 24 hrs prior to 5'-CTATCTGACGTTCTCTGT-3' challenge measured after 2 hrs by Luminex multiplex assay. Also on record: dose 2 mg/kg. Format: functional, organism-based. The gist of the method: as §1

Experiment [5] relates to Splenocyte. Description: Immunostimulatory activity in C57BL/6 mouse splenocytes assessed as induction of IL12 secretion at 2 to 10 ug/ml after 24 hrs by sandwich ELISA. Type of experiment: functional, cell-based. In a few lines:
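C57BL/6 splenocytes (mice 5–8 weeks) at 5 × 10^6 cells/mL in RPMI complete medium. ODNs dissolved in PBS were added and the cells incubated at 37 °C for 24 h. Supernatant IL-12 or IL-6 was measured by sandwich ELISA. Runs were done two or three times, in duplicate per concentration.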
A general note: In an ELISA, binding on a coated surface is turned into a signal by an enzyme label.

The subject of experiment [6] is Splenocyte. Description: Inhibition of 5'-CTATCTGACGTTCTCTGT-3'-induced IL6 secretion in C57BL/6 mouse splenocytes at 4 ug/ml after 24 hrs by sandwich ELISA. Type of experiment: functional, cell-based. The gist of the method: (§3)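 Splenocytes from 5–8-week C57BL/6 mice, 5 × 10^6 cells/mL in RPMI complete medium, were co-incubated with the TLR9 agonist ODN (1 µg/mL) plus test ODN at 1 or 4 µg/mL, or over a concentration series, at 37 °C for 24 h. Supernatant IL-12 or IL-6 was measured by sandwich ELISA. Runs were done in duplicate, with three independent experiments.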

For experiment [7], the system named is Mus musculus. In words: Immunostimulatory activity in C57BL/6 mouse assessed as inhibition of 5'-CTATCTGACGTTCTCTGT-3'-induced TNFalpha production in serum at 2 mg/kg, sc administered 24 hrs prior to 5'-CTATCTGACGTTCTCTGT-3' challenge measured after 2 hrs by Luminex multiplex assay. Type of experiment: functional, organism-based. Set-up: dose 2 mg/kg. In a few lines:
as §1

The test system of experiment [8] is Mus musculus. In words: Immunostimulatory activity in C57BL/6 mouse assessed as induction of TNFalpha level in serum at 2 mg/kg, sc after 2 hrs by Luminex multiplex assay. Type of experiment: functional, organism-based. Set-up: dose 2 mg/kg. In a few lines:
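Female C57BL/6 mice, 5–6 weeks old, n = 3, received a single 2 mg/kg subcutaneous ODN injection in the right flank. Blood was taken by retro-orbital bleeding 2 h later. Naive mice served as baseline. Representative of three experiments.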

The target in experiment [9] is T1, Toll-like receptor 9 (Mus musculus). In words: Activation of mouse TLR9 expressed in HEK293 cells assessed as NF-kappaB level at 0.1 ug/mL after 18 hrs by reporter gene assay. Format: cell-based. In a few lines:
as §2

Experiment [10] deals with Splenocyte. In words: Inhibition of 5'-CTATCTGACGTTCTCTGT-3'-induced IL12 secretion in C57BL/6 mouse splenocytes at 4 ug/ml after 24 hrs by sandwich ELISA. Type of experiment: functional, cell-based. In a few lines: as §3
Experiment [11] has as its system Mus musculus. In words: Immunostimulatory activity in C57BL/6 mouse assessed as inhibition of 5'-CTATCTGACGTTCTCTGT-3'-induced MIP-1alpha production in serum at 2 mg/kg, sc administered 24 hrs prior to 5'-CTATCTGACGTTCTCTGT-3' challenge measured after 2 hrs by Luminex multiplex assay. Type of experiment: functional, organism-based. Also on record: dose 2 mg/kg. In a few lines: as §1

Molecules are shown by their SMILES. Active and inactive are the calls of the source. No cut-off for these calls is given here.

On to `CO[C@@H]1[C@H](OP(=O)(S)OC[C@H]2O[C@@H](n3cc(C)c(=O)[nH]c3=O)C[C@@H]2OP(=O)(S)OC[C@H]2O[C@@H](n3cc(C)c(=O)[nH]c3=O)C[C@@H]2OP(=O)(S)OC[C@H]2O[C@@H](n3ccc(N)nc3=O)C[C@@H]2OP(=O)(S)OC[C@H]2O[C@@H](n3cc(C)c(=O)[nH]c3=O)C[C@@H]2OP(=O)(S)OC[C@H]2O[C@@H](n3ccc(N)nc3=O)C[C@@H]2OP(=O)(S)OC[C@H]2O[C@@H](n3cc(C)c(=O)[nH]c3=O)C[C@@H]2OP(=O)(S)OC[C@H]2O[C@@H](n3cnc4c(=O)[nH]c(N)nc43)C[C@@H]2OP(=O)(S)OC[C@H]2O[C@@H](n3cc(C)c(=O)[nH]c3=O)C[C@@H]2O)[C@@H](COP(=O)(S)O[C@H]2C[C@H](n3ccc(N)nc3=O)O[C@@H]2COP(=O)(S)O[C@H]2C[C@H](n3cnc4c(N)ncnc43)O[C@@H]2COP(=O)(S)O[C@H]2C[C@H](n3cnc4c(=O)[nH]c(N)nc43)O[C@@H]2COP(=O)(S)O[C@H]2C[C@H](n3cc(C)c(=O)[nH]c3=O)O[C@@H]2COP(=O)(S)O[C@H]2C[C@H](n3ccc(N)nc3=O)O[C@@H]2COP(=O)(S)O[C@H]2C[C@H](n3cc(C)c(=O)[nH]c3=O)O[C@@H]2COP(=O)(S)O[C@H]2C[C@H](n3cnc4c(N)ncnc43)O[C@@H]2COP(=O)(S)O[C@H]2C[C@H](n3cc(C)c(=O)[nH]c3=O)O[C@@H]2COP(=O)(S)O[C@H]2C[C@H](n3ccc(N)nc3=O)O[C@@H]2CO)O[C@H]1n1cnc2c(=O)[nH]c(N)nc21` (some centres undefined), for which the result in the experiment on Mus musculus [1], in the experiment on Mus musculus [2], in the experiment with J774, with Mus musculus [4], in the experiment with Splenocyte [5] and in the experiment with Splenocyte [6] was Active. In addition, the result with Mus musculus [7], in the experiment with Splenocyte [10] and in the experiment on Mus musculus [11] was Active. For the same compound, the outcome (in experiment [3]; in the experiment on Mus musculus [8]; in [9]) was inactive.
Consider `CO[C@@H]1[C@H](OP(=O)(S)OC[C@H]2O[C@@H](n3cnc4c(=O)[nH]c(N)nc43)C[C@@H]2OP(=O)(S)OC[C@H]2O[C@@H](n3cc(C)c(=O)[nH]c3=O)C[C@@H]2OP(=O)(S)OC[C@H]2O[C@@H](n3cc(C)c(=O)[nH]c3=O)C[C@@H]2OP(=O)(S)OC[C@H]2O[C@@H](n3ccc(N)nc3=O)C[C@@H]2OP(=O)(S)OC[C@H]2O[C@@H](n3cc(C)c(=O)[nH]c3=O)C[C@@H]2OP(=O)(S)OC[C@H]2O[C@@H](n3ccc(N)nc3=O)C[C@@H]2OP(=O)(S)OC[C@H]2O[C@@H](n3cc(C)c(=O)[nH]c3=O)C[C@@H]2OP(=O)(S)OC[C@H]2O[C@@H](n3cnc4c(=O)[nH]c(N)nc43)C[C@@H]2OP(=O)(S)OC[C@H]2O[C@@H](n3cc(C)c(=O)[nH]c3=O)C[C@@H]2O)[C@@H](COP(=O)(S)O[C@H]2C[C@H](n3cnc4c(N)ncnc43)O[C@@H]2COP(=O)(S)O[C@H]2C[C@H](n3cnc4c(=O)[nH]c(N)nc43)O[C@@H]2COP(=O)(S)O[C@H]2C[C@H](n3cc(C)c(=O)[nH]c3=O)O[C@@H]2COP(=O)(S)O[C@H]2C[C@H](n3ccc(N)nc3=O)O[C@@H]2COP(=O)(S)O[C@H]2C[C@H](n3cc(C)c(=O)[nH]c3=O)O[C@@H]2COP(=O)(S)O[C@H]2C[C@H](n3cnc4c(N)ncnc43)O[C@@H]2COP(=O)(S)O[C@H]2C[C@H](n3cc(C)c(=O)[nH]c3=O)O[C@@H]2COP(=O)(S)O[C@H]2C[C@H](n3ccc(N)nc3=O)O[C@@H]2CO)O[C@H]1n1ccc(N)nc1=O` (some centres undefined), for which the result in the experiment on Mus musculus [1], in the experiment with Mus musculus [2], in the experiment on J774, in the experiment with Mus musculus [4], with Splenocyte [5] and with Splenocyte [6] was Active. The outcome with Mus musculus [7], with Splenocyte [10] and in the experiment with Mus musculus [11] was Active. The result (in [3]; in the experiment with Mus musculus [8]; in [9]) was inactive.
